From ChEMBL document CHEMBL5113451, “Discovery of 2-thiobenzimidazoles as noncovalent inhibitors of SARS-CoV-2 main protease” (Bioorg Med Chem Lett, 2022) come the findings set out here.

Molecules are shown by their SMILES.

One assay addresses T1, Replicase polyprotein 1ab (Severe acute respiratory syndrome coronavirus 2, UniProt P0DTD1). In words: Inhibition of His6-tagged SARS-CoV-2 main protease expressed in Escherichia coli BL21 (DE3) using DABCYL-KTSAVLQ1SGFRKM-E(EDANS)-NH2 as substrate preincubated for 15 mins followed by substrate addition in presence of Triton-X by FRET analysis.
With `O=C(CSc1nc2cc(Cl)ccc2n1Cc1ccccc1)N1CCNC1=O`, the concentration for half-maximal inhibition (IC50) came to 24.2 µM.

Consider `COCCn1c(C(=O)NCC(O)c2ccccc2)nc2ccccc2c1=O` (configuration not stated), for which the 50% inhibitory concentration (IC50) turned out to be 54 µM.

The target in another assay is T1, Replicase polyprotein 1ab. In words: Inhibition of His6-tagged SARS-CoV-2 main protease expressed in Escherichia coli BL21 (DE3) using DABCYL-KTSAVLQ1SGFRKM-E(EDANS)-NH2 as substrate preincubated for 15 mins followed by substrate addition by FRET analysis. Put shortly:
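Inhibitor preincubated 15 min at 30 °C, then dabcyl-edans substrate added. Fluorescence followed at 90 s intervals. […] Three independent experiments.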
Consider `O=C1OCCN1C(=O)C(Cc1ccccc1)Sc1nc2cc(Cl)ccc2n1Cc1ccccc1` (configuration not stated), for which the IC50 came to 26.7 µM.

`O=C1NCCN1C(=O)C(Cc1ccccc1)Sc1nc2cc(Cl)ccc2n1Cc1ccccc1` (configuration not stated) yielded an IC50 of 29.9 µM.

Molecule `O=C(CSc1nc2cc(Cl)ccc2n1Cc1ccccc1)N1CCOC1=O` returned an IC50 of 62.2 µM.

Molecule `O=C(CSc1nc2cc(Cl)ccc2n1Cc1ccccc1)N1CCNC1=O` yielded a half-inhibitory concentration (IC50) of 24.2 µM.

Consider `O=C(CSc1nc2cc(Cl)c(Cl)cc2n1Cc1ccccc1)N1CCOC1=O`, for which 29.5 µM corresponded to half-maximal inhibition (IC50).

In turn, `O=C1OCCN1C(=O)C(Cc1ccco1)Sc1nc2ccc(O)cc2n1Cc1ccccc1` (configuration not stated) gave an IC50 of 55.8 µM.

Take `O=C1OCCN1C(=O)C(Cc1ccco1)Sc1nc2ccc(Cl)cc2n1Cc1ccccc1` (configuration not stated): 52.9 µM corresponded to half-maximal inhibition (IC50).

Consider `O=C1OCCN1C(=O)C(Cc1ccco1)Sc1nc2cc(Cl)ccc2n1Cc1ccccc1` (configuration not stated), for which the IC50 is 14.9 µM.

`CC(C)(C)c1ccc2c(c1)nc(SC(Cc1ccccc1)C(=O)N1CCOC1=O)n2Cc1ccccc1` (configuration not stated): inhibition was half-maximal at 29.5 µM (IC50).

Regarding `Cc1ccc2c(c1)nc(SC(Cc1ccccc1)C(=O)N1CCNC1=O)n2Cc1ccccc1` (configuration not stated), the IC50 is 32.4 µM.

Turning to `COc1cc2c(cc1Cl)nc(SCC(=O)N1CCOC1=O)n2Cc1ccccc1`, the concentration for half-maximal inhibition (IC50) is 52.5 µM.

Regarding `CC(C)(C)c1ccc2c(c1)nc(SCC(=O)N1CCOC1=O)n2Cc1ccccc1`, 35.1 µM corresponded to half-maximal inhibition (IC50).

Molecule `COc1cc2c(cc1Cl)nc(SC(Cc1ccco1)C(=O)N1CCOC1=O)n2Cc1ccccc1` (configuration not stated) had an IC50 of 27.7 µM.

The molecule `O=C(CSc1nc2cc(Cl)c(O)cc2n1Cc1ccccc1)N1CCOC1=O` registered an IC50 of 35.8 µM.

As for `Cc1ccc2c(c1)nc(SC(Cc1ccccc1)C(=O)N1CCOC1=O)n2Cc1ccccc1` (configuration not stated), the 50% inhibitory concentration (IC50) stood at 36.5 µM.

Turning to `COc1ccc2nc(SC(Cc3ccco3)C(=O)N3CCOC3=O)n(Cc3ccccc3)c2c1` (configuration not stated), the IC50 worked out at 53.9 µM.

For `O=C1OCCN1C(=O)C(Cc1ccco1)Sc1nc2cc(Cl)c(Cl)cc2n1Cc1ccccc1` (configuration not stated), the IC50 stood at 30.8 µM.

Turning to `O=C1OCCN1C(=O)C(Cc1ccco1)Sc1nc2cc(Cl)c(O)cc2n1Cc1ccccc1` (configuration not stated), the IC50 worked out at 46.1 µM.

For the next assay, the target named is Replicase polyprotein 1ab (Severe acute respiratory syndrome coronavirus 2) (UniProt P0DTD1). Put plainly: Inhibition of His6-tagged SARS-CoV-2 main protease expressed in Escherichia coli BL21 (DE3) assessed as residual enzyme activity using DABCYL-KTSAVLQ1SGFRKM-E(EDANS)-NH2 as substrate at 50 uM preincubated for 15 mins followed by substrate addition by FRET analysis. Put shortly: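 Compound at 50 µM preincubated 15 min at 30 °C before dabcyl-edans peptide added. Fluorescence read every 90 s for about 2.5 h, baseline subtracted.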
As for `O=C(CSc1nc2cc(Cl)ccc2n1Cc1ccccc1)N1CCNC1=O`, the Activity was determined as 50%.

Turning to `COCCn1c(C(=O)NCC(O)c2ccccc2)nc2ccccc2c1=O` (configuration not stated), the Activity was found to be 50%.

A word on the IC50: it is the point on the concentration scale where inhibition reaches its midpoint.
